Test results: ChEMBL document CHEMBL1147862, “Studies on synthesis and pharmacological activities of 3,6-disubstituted-1,2,4-triazolo[3,4-b]-1,3,4-thiadiazoles and their dihydro analogues” (2007)

Tests used:
Assay type in all cases: functional
[1] = system: Mus musculus; assay: Analgesic activity in Swiss mouse assessed as increase in reaction time at 20 mg/kg, po after 30 mins by Eddy's hot plate technique
Outline: (§1)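 Swiss mice of either sex, 25–35 g, placed one at a time on a hot plate held at 55 °C. End point is paw licking or jumping, whichever comes first, with a 15 s cut-off to avoid paw injury. Reaction time is recorded and reported as percent increase in reaction time.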

[2] = system: Mus musculus; assay: Analgesic activity in Swiss mouse assessed as increase in reaction time at 20 mg/kg, po after 60 mins by Eddy's hot plate technique; outline: as §1
[3] = system: Mus musculus; assay: Analgesic activity in Swiss mouse assessed as increase in reaction time at 20 mg/kg, po after 90 mins by Eddy's hot plate technique; outline: as §1
[4] = system: Candida albicans; assay: Antifungal activity against Candida albicans at 10 ug/ml by paper disc method; settings: read-out: IZ
[5] = system: Candida albicans; assay: Antifungal activity against Candida albicans at 20 ug/ml by paper disc method; settings: read-out: IZ
[6] = system: Candida albicans; assay: Antifungal activity against Candida albicans at 30 ug/ml by paper disc method; settings: read-out: IZ
[7] = system: Aspergillus niger; assay: Antifungal activity against Aspergillus niger at 10 ug/ml by paper disc method; settings: read-out: IZ
[8] = system: Aspergillus niger; assay: Antifungal activity against Aspergillus niger at 20 ug/ml by paper disc method; settings: read-out: IZ
[9] = system: Aspergillus niger; assay: Antifungal activity against Aspergillus niger at 30 ug/ml by paper disc method; settings: read-out: IZ
[10] = system: Escherichia coli; assay: Antibacterial activity against Escherichia coli at 10 ug/ml by agar plate diffusion technique; settings: read-out: IZ
[11] = system: Escherichia coli; assay: Antibacterial activity against Escherichia coli at 20 ug/ml by agar plate diffusion technique; settings: read-out: IZ
[12] = system: Escherichia coli; assay: Antibacterial activity against Escherichia coli at 30 ug/ml by agar plate diffusion technique; settings: read-out: IZ
[13] = system: Pseudomonas aeruginosa; assay: Antibacterial activity against Pseudomonas aeruginosa at 10 ug/ml by agar plate diffusion technique; settings: read-out: IZ
[14] = system: Pseudomonas aeruginosa; assay: Antibacterial activity against Pseudomonas aeruginosa at 20 ug/ml by agar plate diffusion technique; settings: read-out: IZ
[15] = system: Pseudomonas aeruginosa; assay: Antibacterial activity against Pseudomonas aeruginosa at 30 ug/ml by agar plate diffusion technique; settings: read-out: IZ
[16] = system: Bacillus subtilis; assay: Antibacterial activity against Bacillus subtilis at 10 ug/ml by agar plate diffusion technique; settings: read-out: IZ
[17] = system: Bacillus subtilis; assay: Antibacterial activity against Bacillus subtilis at 20 ug/ml by agar plate diffusion technique; settings: read-out: IZ
[18] = system: Bacillus subtilis; assay: Antibacterial activity against Bacillus subtilis at 30 ug/ml by agar plate diffusion technique; settings: read-out: IZ
[19] = system: Staphylococcus aureus; assay: Antibacterial activity against Staphylococcus aureus at 10 ug/ml by agar plate diffusion technique; settings: read-out: IZ
[20] = system: Staphylococcus aureus; assay: Antibacterial activity against Staphylococcus aureus at 20 ug/ml by agar plate diffusion technique; settings: read-out: IZ
[21] = system: Staphylococcus aureus; assay: Antibacterial activity against Staphylococcus aureus at 30 ug/ml by agar plate diffusion technique; settings: read-out: IZ
[22] = system: Rattus norvegicus; assay: Antiinflammatory activity in Wistar Albino rat assessed as inhibition of carrageenan-induced paw oedema at 20 mg/kg after 1 hr relative to control
Outline: (§2)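 Wistar albino rats, 150–200 g, six per group, dosed orally with a 20 mg/kg suspension; control gets 0.1 ml 1% gum acacia. After 30 min, 0.1 ml 1% carrageenan in saline is injected subplantar into the right hind paw. Paw volume is read by plethysmograph at 0–4 h. Inhibition = 100(1 − Vtest/Vcontrol) on mean volume increase.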

[23] = system: Rattus norvegicus; assay: Antiinflammatory activity in Wistar Albino rat assessed as inhibition of carrageenan-induced paw oedema at 20 mg/kg after 2 hrs relative to control; outline: as §2
[24] = system: Rattus norvegicus; assay: Antiinflammatory activity in Wistar Albino rat assessed as inhibition of carrageenan-induced paw oedema at 20 mg/kg after 3 hrs relative to control; outline: as §2
[25] = system: Rattus norvegicus; assay: Antiinflammatory activity in Wistar Albino rat assessed as inhibition of carrageenan-induced paw oedema at 20 mg/kg after 4 hrs relative to control; outline: as §2

Compound | Activity [1] [%] | Activity [2] [%] | Activity [3] [%] | zone of inhibition at 10 µg/mL [4] [mm] | zone of inhibition at 20 µg/mL [5] [mm] | zone of inhibition at 30 µg/mL [6] [mm] | zone of inhibition at 10 µg/mL [7] [mm] | zone of inhibition at 20 µg/mL [8] [mm] | zone of inhibition at 30 µg/mL [9] [mm] | zone of inhibition at 10 µg/mL [10] [mm] | zone of inhibition at 20 µg/mL [11] [mm] | zone of inhibition at 30 µg/mL [12] [mm] | zone of inhibition at 10 µg/mL [13] [mm] | zone of inhibition at 20 µg/mL [14] [mm] | zone of inhibition at 30 µg/mL [15] [mm] | zone of inhibition at 10 µg/mL [16] [mm] | zone of inhibition at 20 µg/mL [17] [mm] | zone of inhibition at 30 µg/mL [18] [mm] | zone of inhibition at 10 µg/mL [19] [mm] | zone of inhibition at 20 µg/mL [20] [mm] | also measured
COc1ccc(Cc2nnc3sc(-c4ccnc(Cl)c4)nn23)cc1OC | 6.24 | 12.55 | 23.89 | 6.82 | 12.9 | 19.4 | 7.23 | 13 | 18.4 | 6.72 | 12.8 | 19.7 | 6.93 | 12.2 | 19.4 | 7.19 | 13.9 | 18.9 | 7.05 | 13.6 | zone of inhibition at 30 µg/mL [21]: 18.1 mm; inhibition in vivo at 20 mg/kg [22]: 11.2%; inhibition in vivo at 20 mg/kg [23]: 13.2%; inhibition in vivo at 20 mg/kg [24]: 22.5%; inhibition in vivo at 20 mg/kg [25]: 24.2%
COc1ccc(Cl)c(-c2nnc3n2NC(c2ccc([N+](=O)[O-])o2)S3)c1 (stereo not given) | 5.71 | 14.1 | 23.45 | 5.58 | 11.3 | 15.2 | 5.32 | 9.72 | 14.5 | 5.21 | 10.1 | 15.1 | 4.88 | 7.36 | 13.2 | 5.12 | 8.71 | 13.6 | 5.2 | 8.82 | zone of inhibition at 30 µg/mL [21]: 14.2 mm; inhibition in vivo at 20 mg/kg [22]: 15.6%; inhibition in vivo at 20 mg/kg [23]: 18.5%; inhibition in vivo at 20 mg/kg [24]: 21.7%; inhibition in vivo at 20 mg/kg [25]: 24.2%
COc1ccc(Cc2nnc3n2NC(c2cccn2C)S3)cc1OC (stereo not given) | 5.62 | 10.24 | 19.24 | 4.18 | 7.1 | 12.1 | 4.35 | 7.9 | 12.6 | 3.95 | 6.71 | 10.2 | 4.12 | 7.48 | 11.4 | 3.3 | 6.3 | 9.12 | 3.74 | 5.92 | zone of inhibition at 30 µg/mL [21]: 10.6 mm; inhibition in vivo at 20 mg/kg [22]: 13.4%; inhibition in vivo at 20 mg/kg [23]: 15.8%; inhibition in vivo at 20 mg/kg [24]: 18.4%; inhibition in vivo at 20 mg/kg [25]: 19.9%
Cc1occc1-c1nnc2sc(Cc3c[nH]c4ccccc34)nn12 | 6.66 | 22.22 | 35.33 | 5.38 | 9.3 | 12.7 | 5.6 | 8.74 | 13.2 | 5.78 | 9.18 | 13.6 | 4.85 | 8.9 | 13.5 | 5.67 | 8.75 | 13.8 | 5.12 | 8.19 | zone of inhibition at 30 µg/mL [21]: 13.5 mm; inhibition in vivo at 20 mg/kg [22]: 16%; inhibition in vivo at 20 mg/kg [23]: 21.5%; inhibition in vivo at 20 mg/kg [24]: 26.5%; inhibition in vivo at 20 mg/kg [25]: 30%
